Kir21 block = inhibitors of mouse Kir2.1 inward-rectifier potassium channel | Inward rectifier potassium channel 2 (Mus musculus), P35561 | HEK293-Kir2.1, FluxOR thallium flux fluorescence; hits give low values | B-score at 10 µM | hit rate 0.85% among 310,000 | AID 1672, 2009;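 active = fluorescence ratio B-score at or below minus 3 SD of library scores, with starting-brightness B-score within 2 SD, cut at about -4.2 in these data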;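 also: channel flux triggered by added potassium and thallium sulfate stimulus; B-score of peak minus minimum fluorescence over baseline after thallium stimulus; more negative B-score means stronger Kir2.1 block with less thallium influx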
Target sequence (P35561 whole entry, looked up): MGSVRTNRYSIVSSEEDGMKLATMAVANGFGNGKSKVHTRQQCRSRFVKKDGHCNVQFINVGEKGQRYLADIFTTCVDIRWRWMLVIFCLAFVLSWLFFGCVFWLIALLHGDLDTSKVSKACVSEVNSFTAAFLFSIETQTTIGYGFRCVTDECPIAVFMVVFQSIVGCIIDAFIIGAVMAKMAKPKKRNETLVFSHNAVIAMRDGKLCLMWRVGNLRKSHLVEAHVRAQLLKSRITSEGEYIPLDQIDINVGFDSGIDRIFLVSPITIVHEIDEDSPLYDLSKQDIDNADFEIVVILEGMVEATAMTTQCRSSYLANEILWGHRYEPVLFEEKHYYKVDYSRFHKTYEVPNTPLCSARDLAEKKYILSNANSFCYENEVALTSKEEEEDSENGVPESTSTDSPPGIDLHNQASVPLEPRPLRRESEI
KCNQ1 pot = potentiators or activators of KCNQ1 channel, primary screen, cell-based, thallium flux, high-throughput; Potassium voltage-gated channel subfamily KQT member 1 (Homo sapiens), P51787; CHO-K1 KCNQ1, thallium flux FluxOR fluorescence; hits give high values; B-score at 10 µM; hit rate 0.35% among 310,000; AID 2648, 2010;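 active = fluorescence ratio B-score, a plate-corrected score, at least three library SD, with initial intensity B-score within 5 SD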
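assay system = KCNQ1-transfected CHO-K1 cells | medium = assay buffer with matched DMSO | probe or stimulus = depolarizing K+/Tl+ stimulus, K2SO4 and Tl2SO4 each 12.5 mM in 5x stock | dosing = single dose | incubation = dye 90 min, compound 20 min, room temperature | detection = kinetic FluxOR fluorescence, 10 s baseline plus 110 s post-stimulus | evaluation = ratio B score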
KCNK9 block = KCNK9 potassium channel inhibitors, primary screen, HEK293 cells, thallium flux; Potassium channel subfamily K member 9 (Homo sapiens), Q9NPC2; FluxOR thallium flux fluorescence; hits give low values; B-score at 10 µM; hit rate 1.2% among 310,000; AID 488922, 2010;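 active = ratio B-score over 3 SD below the library mean, with starting fluorescence within 5 SD of its mean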;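 also: negative B-score means less thallium flux so channel inhibition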
KCNQ1 inh = inhibitors of human KCNQ1 channel, primary screen, cell-based, thallium flux, high-throughput; B-score at 10 µM; AID 2642, 2010; CHO-K1 KCNQ1, FluxOR thallium flux fluorescence; hits give high values; hit rate 1.3% among 310,000; Potassium voltage-gated channel subfamily KQT member 1 (Homo sapiens), P51787;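 active = compounds whose thallium flux B-score, printed positive for inhibition, exceeds three library SD while starting fluorescence stays within three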;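 also: channel opened by potassium depolarization with thallium stimulus after 20 min compound exposure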
KCNK3 inh = human KCNK3 channel inhibitors, primary screen, CHO cells, FluxOR thallium flux, B-score | B-score at 10 µM | hit rate 0.84% among 340,000 | AID 602410, 2012 | FluxOR fluorescence; hits give low values;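 active = B-score under library mean minus 4 SD, starting fluorescence ratio at most library mean plus 5 SD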;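 also: more negative B-score means stronger inhibition of thallium flux through KCNK3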
hERG rescue = hERG rescue from dofetilide block, primary screen, cell-based, CHO-hERG, FluxOR thallium flux, dofetilide IC70; Voltage-gated inwardly rectifying potassium channel KCNH2 (Homo sapiens), Q12809; dofetilide IC70 present; activation (rescue from dofetilide block), less the hit threshold, % at 10 µM; hit rate 0.51% among 310,000;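 active = activation above the mean of controls blocked by dofetilide plus 5 SD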;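 also: thallium influx through hERG after potassium depolarization seen as dye fluorescence rise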
Active calls of the source: *; i = inactive; . = no result given. In the library only some 3.8% were active in any assay of this set; here they are far more common.

SMILES	Kir21 block	KCNQ1 pot	KCNK9 block	KCNQ1 inh	KCNK3 inh	hERG rescue
CCSc1cnn(-c2ccccc2)c(=O)c1SCC	-0.61	i	i	i	i	-7.8
OCCN(Cc1ccccc1)Cc1ccc(C(F)(F)F)cc1	0	i	-6.87*	i	i	-6.1
Cn1ncc2c(O/N=C(\N)c3ccc(C(C)(C)C)cc3)ncnc21	-0.04	10*	i	i	i	-3.9
CCCn1c2ccccc2c2cnn(CC(=O)N3CCN(C4CCCCC4)CC3)c(=O)c21	0.24	i	i	i	i	-5.4
Cc1cc(OCC(=O)NNC(=S)NC(=O)c2ccc(Br)o2)ccc1Cl	-0.63	33*	i	i	i	-9.8
CCOC(=O)C1=C(Cc2ccc(Cl)cc2)C(=O)c2ccccc2C1=O	0.05	i	i	10*	i	-8.5
COCCOC(=O)C1=C(N)OC2=C(C(=O)CC(C)(C)C2)C1c1cccnc1 (stereo not given)	1.31	i	i	i	i	5.2*
CC1CN(C(=S)NC(=O)c2ccc(Cl)cc2)CC(C)O1 (stereo not given)	1.63	i	i	i	i	6.4*
O=C(Nc1ccccc1C(=O)O)c1cccc(NC(=O)c2ccco2)c1	-0.05	i	i	i	i	5.3*
CC(C)(C)OC(=O)N(Cc1ccccc1)Cc1ccccc1OCc1cccc(NC(=O)C2CCC2)c1	.	.	.	.	i	.
CC1=C(C(=O)OC2CCCCCC2)C(c2ccc(C)o2)C2=C(CCCC2=O)N1 (stereo not given)	-0.27	i	i	i	i	-4.3
CCCN1CCC(=O)N(CCOc2ccccc2)CC1	-1.93	i	i	i	i	-10.4
COc1ccc(C(=O)OCC(=O)NC2CC2)cc1OC	.	.	.	.	i	.
COc1ccc(N/C=C(\C#N)c2nc3ccccc3n2C)c(OC)c1	1.23	i	-7.02*	i	i	-14.1
Cc1cc(C)cc(N(CCC#N)C(=O)COC(=O)c2ccc(OCc3c(C)noc3C)cc2)c1	0	i	i	i	i	-8.6
CC(=O)c1ccc(NC(=S)NC(=O)c2c(Cl)c(C)nn2C)cc1	1.45	11*	i	i	i	-2.7
O=C(NCc1cccc(Br)c1)c1cc(-c2ccccc2)nn1CC1CC(c2cccc([N+](=O)[O-])c2)=NO1 (stereo not given)	-0.61	i	-7.07*	i	i	-13.5
COc1cc2c(cc1OC)CN(C(=O)c1ccc(Cl)c(S(=O)(=O)N3CCCC3)c1)CC2	.	.	.	.	-8.74*	.
CCOc1ccc(C2CC(=O)N(Nc3ccc([N+](=O)[O-])cc3[N+](=O)[O-])C2=O)cc1 (stereo not given)	1.17	i	i	i	i	0.7
CCOc1cc(N2CCCC2)ccc1[N+](=O)[O-]	0.98	i	i	i	i	2.7
COc1ccc(Br)cc1CNc1ccc(N2CCOCC2)cc1	0.48	i	i	i	i	-7.8
Cc1ccc(Cn2c(C3CCCN3c3nc(-c4ccc(F)cc4)cs3)nc3cc(C(F)(F)F)ccc32)cc1 (stereo not given)	0.21	i	i	i	i	-9.5
COc1cc2ccccc2cc1C(=O)OCc1nc2ccsc2c(=O)[nH]1	.	.	.	.	i	.
Cc1ccc(C)c(N2CCN(C(=O)c3cc4sccc4n3C)CC2)c1	-0.09	i	i	i	i	-14.9
CCOc1cc(CNC2CCCC2)cc(Cl)c1OCc1ccccc1	-8.76*	i	i	i	i	-3.4
SMILES	Kir21 block	KCNQ1 pot	KCNK9 block	KCNQ1 inh	KCNK3 inh	hERG rescue
O=C(Nc1nc(-c2ccccc2)c(-c2ccccc2)s1)c1ccc(S(=O)(=O)N2CCCCC2)cc1	1.67	i	i	i	i	-7.9
Cc1ccc(S(=O)(=O)N2CCCC2C(=O)NCc2ccc3c(c2)OCO3)cc1 (stereo not given)	0.12	i	i	i	i	9.9*
CCOC(=O)C1CCN(S(=O)(=O)c2ccc3[nH]c(=O)c(=O)[nH]c3c2)CC1	-0.51	i	i	i	i	-9.0
CCc1c(O)nc(SCc2ccccc2)n(C(C)CC)c1=O (stereo not given)	-3.69	i	i	i	i	-4.9
CCc1nc(SCC(=O)Nc2cc(OC)ccc2OC)c2c(C)c(C)sc2n1	-0.5	i	-6.62*	i	i	-5.7
Cc1cccc(/C=N/NC(=O)c2cc(Br)ccc2O)n1	1.44	11*	i	i	i	0.1
O=C(CN1C(=O)NC2(CCCCC2)C1=O)NCc1cccs1	0.63	i	i	i	i	0.8
CCOC(=O)c1c(C)n(-c2ccccc2)c2ccc(O)c(CN(C)C)c12	-4.74*	i	i	i	i	-16.7
O=[N+]([O-])c1cccc(-c2ccc(SCc3cccnc3)nn2)c1	1.1	i	i	6*	i	-8.0
COc1ccc(NC(=S)NCc2ccccc2Cl)c(OC)c1	-0.17	i	i	i	i	-2.2
COC(=O)C1=C(COc2ccc(F)cc2)NC(=O)NC1c1ccc(C)cc1C (stereo not given)	-0.71	i	i	i	i	7.4*
COc1ccc(Br)cc1CN(C)C(=O)c1ccccc1SCC(=O)N1CCCC1	.	.	.	.	i	.
CC(C)C(=O)Nc1ncc(C(F)(F)F)cc1Cl	1.28	i	i	i	i	-8.4
N#Cc1nc(COc2ccc(Cl)cc2Cl)oc1N1CCN(c2ccccc2)CC1	0.68	i	-6.61*	i	i	-17.4
CCNC(=O)C(=O)Nc1ccc2c(c1)N(S(=O)(=O)c1cccs1)CCC2	0.52	i	i	i	i	-15.3
CCCCCCOC(=O)C(C#N)c1nc2ccccc2nc1N1CCN(CC)CC1 (stereo not given)	1.19	i	i	7*	i	-28.4
O=C(Cc1cccc2ccccc12)Nc1ccc(Br)cc1C(=O)O	-0.14	i	i	10*	i	-4.6
NC1=NC[C@H](Cc2ccccc2)N1CCCCC1CCCCC1	-5.78*	i	i	i	i	-25.4
O=C(Nc1ccccc1)O[C@@H]1C[C@H]2CCCC(=O)N3CC[C@@H](C1)[C@@H]23	.	.	.	.	i	.
COCCN(C(=O)c1ccc(OCC(C)C)cc1)c1c(N)n(Cc2ccccc2)c(=O)[nH]c1=O	-2.18	i	i	i	i	-10.4
CC(=O)Nc1c(C(=O)O)ccc(C)c1OCc1ccccc1	.	.	.	.	i	.
Cc1cc(C)n(C(C[N+](=O)[O-])c2ccc(Cl)cc2)n1 (stereo not given)	-5.22*	i	i	i	i	-13.6

Bioassay records: PubChem BioAssay, Johns Hopkins Ion Channel Center
